Most compounds without a hit are left out; they make up all but 2.5% or so of the library.
MBD2 inh – MBD2-methylated oligo binding inhibition | Q9UBB5 | TR-FRET, MBD2 binding to methylated oligonucleotide | inhibition, % at 4.4 µM | hit rate 0.31% among 370,000; in the data active = inhibition above about 13%
ABHD5 PLIN5 PPI – ABHD5-PLIN5 protein interaction inhibition; Q00G26+Q8WTS1; Split G. princeps luciferase complementation, luminescence, 4 h; inhibition, % at 4 µM; hit rate 0.78% among 360,000; AID 602281;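 active = inhibition above the mean inhibition across every tested compound plus 3 SD, cut at about 22% in these data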;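 note: 0% = DMSO only wells and the 100% control is not disclosed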
Beta2AR agonist – agonists of human beta-2 adrenergic receptor inducing internalization; AID 504454; Am2.2-beta2AR cells, FAP receptor internalization, flow cytometry; response, % (no concentration beside the values); hit rate 0.43% among 340,000; P07550;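 active = response above a set limit, near 3 SD of response in nonfluorescent compounds, cut at about 42% in these data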
Target sequence (P07550 whole entry, looked up): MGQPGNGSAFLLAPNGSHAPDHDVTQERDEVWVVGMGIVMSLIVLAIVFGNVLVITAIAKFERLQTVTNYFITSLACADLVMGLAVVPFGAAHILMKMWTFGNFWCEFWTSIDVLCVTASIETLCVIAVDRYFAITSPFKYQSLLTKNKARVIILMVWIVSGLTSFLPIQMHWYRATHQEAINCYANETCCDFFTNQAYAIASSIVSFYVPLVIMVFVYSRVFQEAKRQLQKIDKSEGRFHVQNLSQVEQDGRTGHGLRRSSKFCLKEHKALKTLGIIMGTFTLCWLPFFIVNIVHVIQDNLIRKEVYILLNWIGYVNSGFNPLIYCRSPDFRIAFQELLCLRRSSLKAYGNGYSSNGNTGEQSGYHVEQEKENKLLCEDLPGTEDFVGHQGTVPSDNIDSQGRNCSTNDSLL
Rin1 Abl inh – blocks binding of human Rin1 to Abl; TR-FRET Rin1/Abl binding, biochemical; hit rate 0.4% among 360,000; AID 588664; inhibition, % at 7.35 µM; in the data active = inhibition above about 5%, passing the limit was not always enough
UHRF1 binding – blocks human UHRF1 binding to methylated DNA | inhibition, % at 4.4 µM | AID 687016 | UHRF1 binding to methylated oligo, TR-FRET | Q96T88 | hit rate 0.75% among 370,000;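 note: UHRF1 SRA domain binding a hemimethylated CpG hairpin DNA probe; 0% = median of test compound wells and 100% = reference inhibitor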
Arr AP2 block – human beta-arrestin and AP2 interaction inhibition; FITC-arrestin peptide / GST-AP2 beads, flow cytometry; AP2 beta2 appendage carries R879A mutation; inhibition, % at 10 µM; hit rate 0.31% among 340,000;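 active = inhibition above a set limit, near 3 SD of compounds lacking own fluorescence, cut at about 54% in these data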;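 note: plate controls were DMSO wells for no effect and 5 µM unlabelled arrestin peptide for full effect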
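test system = AP2 appendage R879A on GSH beads | buffer or medium = PBS plus Tween 20 (0.05%) and BSA (0.1%) | incubation = 12 min plus 1 h, RT | detection = bead flow cytometry, FITC channel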
UHRF1 DNA bind – counter-screen for MBD2 inhibitors: human UHRF1 methylated DNA binding inhibitors. hit rate 25% among 1,000. UHRF1 binding to methylated oligonucleotide, TR-FRET. shares compounds with MBD2 inh. AID 720530. inhibition, % at 4.4 µM;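 note: UHRF1 SRA domain binding a labeled hemimethylated CpG hairpin DNA; 0% = vehicle only and 100% = reference inhibitor with vehicle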
MBD2 confirm – MBD2-DBD methyl-DNA binding inhibition, TR-FRET confirmation; shares compounds with MBD2 inh; hit rate 26% among 1,000; TR-FRET MBD2-DBD binding to methylated oligonucleotide; AID 720531; inhibition, % at 4.4 µM; in the data active = inhibition above about 14%
The depositor's hits bear a star. Cut-off read from the data, not from the text of the source, unless noted: active = inhibition above about 21%; inactive = the rest.

What do the screens show for `Cc1cccc(-n2c(SCC(=O)NCc3ccco3)nnc2-c2ccco2)c1`?
MBD2 inh: 0.9; ABHD5 PLIN5 PPI: 4.8; Beta2AR agonist: 0.3; Rin1 Abl inh: 4.7; UHRF1 binding: -0.4; Arr AP2 block: 26.8

Results for c1coc(-c2nnc3sc(Cc4cccs4)nn23)c1 ?
MBD2 inh: 18.7*; ABHD5 PLIN5 PPI: 0.1; Beta2AR agonist: -0.8; Rin1 Abl inh: 2.4; UHRF1 binding: 71.3*; Arr AP2 block: 0.7; UHRF1 DNA bind: 8.0; MBD2 confirm: 8.8

How did O=C(CCC(=O)c1cccs1)OCC(=O)c1ccccc1 do in these assays?
MBD2 inh: 48.4*; ABHD5 PLIN5 PPI: -11.0; Beta2AR agonist: 2.4; Rin1 Abl inh: 2.0; UHRF1 binding: -0.4; Arr AP2 block: 6.9; UHRF1 DNA bind: 4.5; MBD2 confirm: 1.3

What do the screens show for `CC(=O)NCCc1ccc(O)cc1`?
MBD2 inh: -2.1; ABHD5 PLIN5 PPI: -3.8; Beta2AR agonist: 0.0; Rin1 Abl inh: -2.3; UHRF1 binding: -0.8; Arr AP2 block: 8.1

Results for Cc1ccc(NC(=O)Cn2nnc(-c3ccccc3F)n2)c(C)c1 ?
MBD2 inh: 0.6; UHRF1 binding: -0.8

What do the screens show for `Cc1ccc(-n2c(SCC(=O)Nc3ccc(S(=O)(=O)Nc4cc(C)nc(C)n4)cc3)nnc2-c2ccc(C(C)(C)C)cc2)cc1`?
MBD2 inh: -0.6; UHRF1 binding: 1.0

How did Cc1ccc(NS(=O)(=O)c2cccc(C(=O)NCC3(N(C)C)CCCCC3)c2)cc1 do in these assays?
MBD2 inh: 6.0; ABHD5 PLIN5 PPI: 1.1; Beta2AR agonist: -1.9; Rin1 Abl inh: 2.0; UHRF1 binding: 2.4; Arr AP2 block: -4.9

What do the screens show for `C/C(=N/NC(=O)c1ccco1)c1ccc(NC(=O)c2ccc(F)cc2)cc1`?
MBD2 inh: 13.7*; ABHD5 PLIN5 PPI: -0.7; Beta2AR agonist: 3.5; Rin1 Abl inh: -0.6; UHRF1 binding: 7.2; Arr AP2 block: 5.5; UHRF1 DNA bind: 0.3; MBD2 confirm: 2.1

What do the screens show for `O=C(NNC(=O)c1ccncc1)c1ccncc1`?
MBD2 inh: 1.8; ABHD5 PLIN5 PPI: 3.4; Beta2AR agonist: 3.2; Rin1 Abl inh: -1.0; UHRF1 binding: -1.4; Arr AP2 block: -0.9

Results for CCN(CC)C(=O)CSc1nc2ccccc2c(=O)n1CC ?
MBD2 inh: 4.7; ABHD5 PLIN5 PPI: 1.0; Beta2AR agonist: -11.2; Rin1 Abl inh: -0.3; UHRF1 binding: 1.0; Arr AP2 block: 4.4

How did CC(NCC(=O)Nc1cc(S(=O)(=O)N2CCOCC2)ccc1N1CCOCC1)c1ccco1 (stereo not drawn) do in these assays?
MBD2 inh: 2.2; ABHD5 PLIN5 PPI: -2.5; Beta2AR agonist: -1.9; Rin1 Abl inh: 4.9; UHRF1 binding: -2.2; Arr AP2 block: 0.7

How did C=CCn1c(-c2ccccn2)n[nH]c1=S do in these assays?
MBD2 inh: 3.5; ABHD5 PLIN5 PPI: -9.2; Rin1 Abl inh: -2.9; UHRF1 binding: -0.6

Results for C=C(C)C(=O)Nc1cccc(C2=NOC3(C2)C[C@@H](C(N)=O)N(C(=O)CC(c2ccccc2)c2ccccc2)C3)c1 (stereo partly drawn) ?
MBD2 inh: 26.4*; ABHD5 PLIN5 PPI: 8.8; Beta2AR agonist: 8.0; Rin1 Abl inh: 1.1; UHRF1 binding: 62.5*; Arr AP2 block: 4.7; UHRF1 DNA bind: 60.0*; MBD2 confirm: 41.7*

Results for COc1ccc(C(=O)OCC(=O)c2c[nH]c3ccccc23)cc1OC ?
MBD2 inh: 14.0*; ABHD5 PLIN5 PPI: -1.1; Beta2AR agonist: 9.4; Rin1 Abl inh: -1.9; UHRF1 binding: 21.8*; Arr AP2 block: 5.3; UHRF1 DNA bind: 5.4; MBD2 confirm: 1.6

What do the screens show for `O=C(Nc1nnc(SCC(=O)N2CCCCC2)s1)c1c(F)cccc1F`?
MBD2 inh: 32.9*; ABHD5 PLIN5 PPI: 9.8; Beta2AR agonist: -1.1; Rin1 Abl inh: -1.0; UHRF1 binding: -2.3; Arr AP2 block: 5.4; UHRF1 DNA bind: 6.7; MBD2 confirm: 2.9

Results for O=C(CNC(c1ccccc1)c1ccccc1)Nc1c(F)cccc1F ?
MBD2 inh: -4.5; ABHD5 PLIN5 PPI: -7.2; Beta2AR agonist: -0.7; Rin1 Abl inh: 4.8; UHRF1 binding: 7.0; Arr AP2 block: -1.2

What do the screens show for `CC(=O)N(Cc1cc(=O)[nH]c2ccccc12)c1ccccc1C`?
MBD2 inh: 1.5; ABHD5 PLIN5 PPI: -4.7; Beta2AR agonist: -3.9; Rin1 Abl inh: 1.0; UHRF1 binding: 1.9; Arr AP2 block: 39.3

How did Cc1ccc(-n2c(SCC(=O)N/N=C/C=C\c3ccccc3[N+](=O)[O-])nnc2-c2ccccc2)cc1 do in these assays?
MBD2 inh: -7.0; UHRF1 binding: -1.9

What do the screens show for `Cc1noc(C)c1Cn1nc(C(=O)O)c2ccccc2c1=O`?
MBD2 inh: 31.8*; ABHD5 PLIN5 PPI: -2.1; Beta2AR agonist: 0.5; Rin1 Abl inh: -1.0; UHRF1 binding: 0.5; Arr AP2 block: -5.8; UHRF1 DNA bind: 2.7; MBD2 confirm: 1.2

How did Cc1cccc(C(=O)Nc2cccc(C(=O)N/N=C/c3ccncc3)c2)c1 do in these assays?
MBD2 inh: 3.9; ABHD5 PLIN5 PPI: 2.4; Beta2AR agonist: 1.7; Rin1 Abl inh: -2.2; UHRF1 binding: -7.3; Arr AP2 block: -5.2

How did C=C(C)C(=O)Nc1cccc(C2=NOC3(C2)C[C@H](C(N)=O)N(C(=O)c2ccccc2C(=O)c2ccccc2)C3)c1 (stereo partly drawn) do in these assays?
MBD2 inh: 31.1*; ABHD5 PLIN5 PPI: 1.4; Beta2AR agonist: -5.4; Rin1 Abl inh: -1.9; UHRF1 binding: 79.6*; Arr AP2 block: 0.7; UHRF1 DNA bind: 66.5*; MBD2 confirm: 42.1*

What do the screens show for `O=C(Nc1nc2ccccc2s1)C1CCN(C(=O)c2ccco2)CC1`?
MBD2 inh: 1.9; ABHD5 PLIN5 PPI: -7.7; Beta2AR agonist: 8.1; Rin1 Abl inh: -1.6; UHRF1 binding: -0.7; Arr AP2 block: 24.6

Results for NC(=O)c1sc2nc3c(c(-c4ccco4)c2c1N)CCC3 ?
MBD2 inh: 14.9*; ABHD5 PLIN5 PPI: 1.7; Beta2AR agonist: -2.2; Rin1 Abl inh: -5.1; UHRF1 binding: 47.3*; Arr AP2 block: 6.7; UHRF1 DNA bind: -4.8; MBD2 confirm: -4.7

What do the screens show for `CC(C)(C)n1nnnc1C(c1ccc(C(F)(F)F)cc1)N(Cc1ccc(F)cc1)Cc1ccco1` (stereo not drawn)?
MBD2 inh: 17.5*; ABHD5 PLIN5 PPI: -10.6; Beta2AR agonist: 0.1; Rin1 Abl inh: 5.8; UHRF1 binding: 4.4; Arr AP2 block: -3.4; UHRF1 DNA bind: 8.8; MBD2 confirm: 0.6

Results for C=CCn1c(C)cc(C(=O)CSc2nc3ccccc3[nH]2)c1C ?
MBD2 inh: 19.5*; ABHD5 PLIN5 PPI: -2.0; Beta2AR agonist: -1.9; Rin1 Abl inh: -1.4; UHRF1 binding: -3.3; Arr AP2 block: 6.8; UHRF1 DNA bind: 8.6; MBD2 confirm: 2.1

What do the screens show for `CCNc1nc(NC(C)C)nc(N(C#N)CC(=O)OC)n1`?
MBD2 inh: 31.9*; ABHD5 PLIN5 PPI: 0.5; Beta2AR agonist: 6.9; Rin1 Abl inh: -0.9; UHRF1 binding: 63.0*; Arr AP2 block: 3.1; UHRF1 DNA bind: 7.4; MBD2 confirm: 3.8

High-throughput results deposited in PubChem by several laboratories.
